Test results from ChEMBL document CHEMBL4480370, “Synthesis and preliminary evaluation of the anti-cancer activity on A549 lung cancer cells of a series of unsaturated disulfides” (2019).
Active and inactive are the calls of the source. No cut-off for these calls is given here.

Tests used:
[1] = tested on: A549; experiment: Cytotoxicity against human A549 cells assessed as reduction in cell viability at 500 uM after 48 hrs by CellTiter-Glo luminescent assay relative to control; assay type: functional
Method in brief: (§1)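 A549 cells kept in RPMI 1640 with 10% fetal bovine serum and 100 units per ml penicillin–streptomycin. Each molecule was applied at 50, 100, 250 and 500 μM, with viability read at 24 or 48 h by CellTiter-Glo luminescence. Values are expressed relative to untreated control (C), as the mean of three repeats with relative standard deviation.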

[2] = tested on: A549; experiment: Cytotoxicity against human A549 cells assessed as reduction in cell viability at 50 uM after 48 hrs by CellTiter-Glo luminescent assay relative to control; assay type: functional; method in brief: as §1
[3] = tested on: A549; experiment: Cytotoxicity against human A549 cells assessed as reduction in cell viability after 24 hrs by CellTiter-Glo luminescent assay; assay type: functional, cell-based; method in brief: as §1
[4] = tested on: A549; experiment: Cytotoxicity against human A549 cells assessed as reduction in cell viability at 50 to 500 uM by CellTiter-Glo luminescent assay; assay type: functional, cell-based; conditions: TDE = time-dependent effect; method in brief: as §1
[5] = tested on: A549; experiment: Cytotoxicity against human A549 cells assessed as reduction in cell viability at 500 uM after 24 hrs by CellTiter-Glo luminescent assay; assay type: functional, cell-based; method in brief: as §1
[6] = tested on: A549; experiment: Cytotoxicity against human A549 cells assessed as reduction in cell viability at 50 to 500 uM after 24 hrs by CellTiter-Glo luminescent assay; assay type: functional, cell-based; method in brief: as §1
[7] = tested on: A549; experiment: Cytotoxicity against human A549 cells assessed as reduction in cell viability after 48 hrs by CellTiter-Glo luminescent assay; assay type: functional, cell-based; method in brief: as §1
[8] = tested on: A549; experiment: Cytotoxicity against human A549 cells assessed as reduction in cell viability at 250 uM after 48 hrs by CellTiter-Glo luminescent assay; assay type: functional, cell-based; method in brief: as §1
[9] = tested on: A549; experiment: Cytotoxicity against human A549 cells assessed as reduction in cell viability at 100 to 250 uM after 48 hrs by CellTiter-Glo luminescent assay; assay type: functional, cell-based; method in brief: as §1

Structure (SMILES) | Activity [1] [%] | Activity [2] [%] | Activity [3] | Activity [4] | Activity [5] | further results
C=CCSSCC=C [DIALLYLDISULFIDE] | 65 | 54 | Dose-dependent effect | Tde |  | 
CCC/C=C/CSSC/C=C/CCC |  |  |  |  | Active | 
C=CCCCCSSCCCCC=C |  |  |  |  |  | Activity [6]: inactive
C=CCCSSCCC=C | 100 | 68 | Dose-dependent effect | Tde |  | Activity [7]: Dose-dependent effect; Activity [8]: Active
C/C=C/CSSC/C=C/C | 84 | 70 | Dose-dependent effect | Tde |  | Activity [9]: Active
CCCC=CCSSCC=CCCC (mixture of isomers) |  |  |  |  | Active | 
